Source: ChEMBL document CHEMBL1142304, “Synthesis and biological activity of phosphonate analogues and geometric isomers of the highly potent phosphoantigen (E)-1-hydroxy-2-methylbut-2-enyl 4-diphosphate” (J Med Chem, 2008)
Values belong to the compound of their own block, whether it stands above or below them. Activity calls are given as the source filed them. No cut-off for these calls is given here.

Legend:
[1] = Agonist activity at human Vgamma9Vdelta2 receptor expressed in T cells assessed as stimulation of TNFalpha release by ELISA; type: functional, cell-based; details: T-cell
T-cell [2] = assay: Effect on proliferation of human T cell expressing Vgamma9Vdelta2 receptor in cynomolgus monkey co-treated with IL2 assessed as circulating T cells in blood at 0.02 mg/kg, iv; type: functional, organism-based; set-up: dose 0.02 mg/kg
Summary of the method: (§1)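 Cynomolgus monkeys were dosed i.v. in Ringer lactate, either as a 30 min infusion (50 mL) or as a bolus depending on the series, with IL-2 0.6 M IU s.c. daily for 5 days. Blood was sampled predose and on days 4, 5, 7, 11 and 14. Circulating γδ-cells were counted by flow cytometry (Vγ9/CD3/CD69 staining, counting beads).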

T-cell [3] = assay: Effect on proliferation of human T cell expressing Vgamma9Vdelta2 receptor in cynomolgus monkey co-treated with IL2 assessed as circulating T cells in blood at 5 mg/kg, iv; type: functional, organism-based; set-up: dose 5 mg/kg
Summary of the method: (§2)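 Purpose-bred cynomolgus monkeys (7 male, 7 female, 1.8–3.5 kg) got an i.v. bolus in Ringer lactate, with IL-2 0.6 M IU s.c. daily for 5 days. Blood was taken predose and on days 4, 5, 7, 11 and 14. Whole-blood flow cytometry used anti-Vγ9, CD3 and CD69 staining, red-cell lysis and counting fluorospheres for absolute counts.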

T-cell [4] = assay: Effect on proliferation of human T cell expressing Vgamma9Vdelta2 receptor in cynomolgus monkey co-treated with IL2 assessed as circulating T cells in blood at 10 mg/kg, iv; type: functional, organism-based; set-up: dose 10 mg/kg; summary of the method: as §2
[5] = Effect on proliferation of human T cell expressing Vgamma9Vdelta2 receptor in cynomolgus monkey co-treated with IL2 assessed as circulating T cells in blood at 2.5 mg/kg, iv; type: functional; summary of the method: as §1
Rattus norvegicus = assay: Drug level in iv dosed rat assessed as recovered compound after 7 days; type: ADME, organism-based; details: in vivo, 168 h
[6] = Drug level in iv dosed rat assessed as excreted compound in urine; type: ADME, organism-based; details: read-out: Drug uptake
[7] = Chemical stability at 4 degC after 7 days; type: physicochemical; details: 168 h
Summary of the method: (§3)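 Pyrophosphate analogue tested as 0.3 mM solution and pyrophosphonate analogue as 0.5 mM solution under the stated temperature, 0.1 N HCl or H2O2 stress. Degradation was measured by ionic chromatography with conductometric detection and estimated as % of relative area.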

[8] = Chemical stability assessed as degradation at 25 degC after 7 days; type: physicochemical; details: 168 h; summary of the method: as §3
[9] = Chemical stability assessed as degradation at 60 degC after 24 hrs; type: physicochemical; details: read-out: Activity; summary of the method: as §3
[10] = Chemical stability assessed as degradation in 3% H2O2 at 60 degC after 2 hrs; type: physicochemical; details: read-out: Activity; summary of the method: as §3

SMILES: C/C(=C/CO)CCP(=O)(O)O
EC50 [1]: > 100000 nM

SMILES: CC(O)(CBr)CCOP(=O)(O)OP(=O)(O)O (configuration not stated) [BROMOHYDRIN PYROPHOSPHATE]
EC50 [1]: 23.9 nM

SMILES: C/C(=C/CO)CCP(=O)(O)OP(=O)(O)O
EC50 [1]: > 100000 nM

The next lines start with results.

EC50 [1]: 0.39 nM
Drug uptake (Rattus norvegicus): 80%
dose excreted [6]: 50%
Stability [7]: Stable
degradation [8]: 5%
degraded at 24 h [9]: 14%
degraded at 2 h [10]: 4%
SMILES: C/C(=C\COP(=O)(O)OP(=O)(O)O)CO
Activity (T-cell [2]): Active
Activity (T-cell [3]): Active
Activity (T-cell [4]): Active
Activity [5]: 40%

EC50 [1]: 93.5 nM
SMILES: C/C(=C\CO)COP(=O)(O)OP(=O)(O)O

EC50 [1]: 252 nM
SMILES: C/C(=C/COP(=O)(O)OP(=O)(O)O)CO

EC50 [1]: > 100000 nM
SMILES: C/C(=C/CO)COP(=O)(O)OP(=O)(O)O
